What is called Kd is the equilibrium constant for the complex coming apart. Usually IC50 stands for the point on the concentration scale where inhibition reaches its midpoint. Read a high IC50 as weaker potency in that assay.

The source of these data is ChEMBL document CHEMBL2439963, “Synthetic trimethyllysine receptors that bind histone 3, trimethyllysine 27 (H3K27me3) and disrupt its interaction with the epigenetic reader protein CBX7” (Bioorg Med Chem, 2013).

The nature of assay [1]: Displacement of calixarene-LCG from synthetic H3K27 peptide. Put shortly: (§1)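 Competitive lucigenin displacement: 0.5 µM lucigenin plus 1.25 µM calixarene in 0.01 M phosphate buffer pH 7.4, titrated with Ac-capped peptide (H3K27 0–1.5 mM; H3K27me3 0–0.5 mM). Emission read at λex 369 nm, λem 485 nm. Kd fitted by cubic competitive binding equations, with host–dye constant fixed from the prior direct titration. Duplicate determinations averaged.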

Assay [2] is described as follows: Inhibition of synthetic H3K27me3 peptide interaction to CBX7 after 15 mins by fluorescence polarization assay. The gist of the method:
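Calixarene was added at 0–10 mM, dissolved in water with 4 equiv NaOH. Incubated 15 min in the dark and read at ex 450/em 530 nm. mP was normalized to % complex, IC50 taken from a sigmoidal fit, triplicates averaged.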
A general note: In fluorescence polarisation assays a small probe gives low polarisation when free and higher when bound to something large.

Assay [3] in a line: Displacement of calixarene-LCG from synthetic H3K27me3 peptide. The gist of the method:
as §1

Assay [4] in a line: Displacement of calixarene-LCG from synthetic H3K27 peptide by isothermal titration calorimetry analysis. Background: Isothermal titration calorimetry measures the heat released or taken up as one component is titrated into another.
A short description of assay [5]: Displacement of calixarene-LCG from synthetic H3K27me3 peptide by isothermal titration calorimetry analysis.

Regarding `Cc1ccc(S(=O)(=O)Nc2cc3c(O)c(c2)Cc2cc(S(=O)(=O)O)cc(c2O)Cc2cc(S(=O)(=O)O)cc(c2O)Cc2cc(S(=O)(=O)O)cc(c2O)C3)cc1`, the Kd in assay [1] and in assay [3] was more than 100 µM each time. This molecule showed an IC50 in assay [2] of more than 2000 µM.
Consider `NC(=O)c1ccc(-c2cc3c(O)c(c2)Cc2cc(S(=O)(=O)O)cc(c2O)Cc2cc(S(=O)(=O)O)cc(c2O)Cc2cc(S(=O)(=O)O)cc(c2O)C3)cc1`, for which the values for the Kd in assay [1] and in assay [3] were 23 µM and 1.86 µM, respectively. In assay [2], it took 590 µM to reach half-maximal inhibition (IC50).
Turning to `COc1cccc(-c2cc3c(O)c(c2)Cc2cc(S(=O)(=O)O)cc(c2O)Cc2cc(S(=O)(=O)O)cc(c2O)Cc2cc(S(=O)(=O)O)cc(c2O)C3)c1OC`, the Kd in assay [1] amounted to 25 µM; in assay [3] it was 2.13 µM. The IC50 in assay [2] is 1700 µM.
For `COc1ccc(-c2cc3c(O)c(c2)Cc2cc(S(=O)(=O)O)cc(c2O)Cc2cc(S(=O)(=O)O)cc(c2O)Cc2cc(S(=O)(=O)O)cc(c2O)C3)cc1`, in that order: 20 µM, 0.78 µM and 360 µM.
For `Cc1ccc(-c2cc3c(O)c(c2)Cc2cc(S(=O)(=O)O)cc(c2O)Cc2cc(S(=O)(=O)O)cc(c2O)Cc2cc(S(=O)(=O)O)cc(c2O)C3)cc1`, in that order: 2.7 µM, 0.34 µM and 230 µM.
The like results for `N#Cc1ccc(-c2cc3c(O)c(c2)Cc2cc(S(=O)(=O)O)cc(c2O)Cc2cc(S(=O)(=O)O)cc(c2O)Cc2cc(S(=O)(=O)O)cc(c2O)C3)cc1` were, in that order, 11.3 µM, 0.88 µM and 370 µM.
As for `O=S(=O)(O)c1cc2c(O)c(c1)Cc1cc(S(=O)(=O)O)cc(c1O)Cc1cc(S(=O)(=O)O)cc(c1O)Cc1cc(Br)cc(c1O)C2`, the Kd amounted to 13.3 µM in assay [1] and 0.7 µM in assay [3]. Besides, it took 470 µM to reach half-maximal inhibition in assay [2] (IC50).
In the case of `O=S(=O)(O)c1cc2c(O)c(c1)Cc1cc(S(=O)(=O)O)cc(c1O)Cc1cc(S(=O)(=O)O)cc(c1O)Cc1cc(-c3ccccc3)cc(c1O)C2`, the Kd in assay [1] is 19 µM; in assay [4], 51.4 µM; in assay [3], 0.75 µM; in assay [5] it was 4.03 µM. Further, the IC50 in assay [2] stood at 510 µM.
Regarding `O=[N+]([O-])c1cc2c(O)c(c1)Cc1cc(S(=O)(=O)O)cc(c1O)Cc1cc(S(=O)(=O)O)cc(c1O)Cc1cc(S(=O)(=O)O)cc(c1O)C2`, the Kd was found to be 30 µM in assay [1] and 10 µM in assay [3]. The molecule also returned an IC50 in assay [2] of more than 5000 µM.
As for `O=S(=O)(O)c1cc2c(O)c(c1)Cc1cc(S(=O)(=O)O)cc(c1O)Cc1cc(S(=O)(=O)O)cc(c1O)Cc1cc(S(=O)(=O)O)cc(c1O)C2`, the Kd in assay [1] was found to be 220 µM; in assay [3], 5.4 µM. Further, 2500 µM corresponded to half-maximal inhibition in assay [2] (IC50).
